From PMC3764597 (Carbohydrate research, 2013)
Several values for one entry are separate records, joined by “and”; a condition that tells them apart may be missing. Identical values can stand only once. Entries after “also recorded” stand apart in the source; their conditions may differ. Like-named read-outs stand apart in the source and are kept apart here. One block for each molecule: values may come before it.

Assays:
[1] = cited from earlier work; for collapse pressure: room temperature; for "lift-off" temperature: linear alkanoic acids
[2] = MTS cytotoxicity assay in HaCaT cells; type: cell-based, human; details: human, HaCaT cells (spontaneously immortalized keratinocytes)
Method in brief: (§1)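 Cells kept in DMEM with 10% heat-inactivated newborn calf serum plus penicillin/streptomycin/amphotericin B at 37 °C, 5% CO₂. Seeded 5,000 per well. Compound in DMSO added at 1–1000 μM for 18 h, then MTS for 2 h. A490 read with A650 reference, medium+MTS background subtracted. Viability given as % of DMSO-treated cells, triplicates. CC₅₀ by linear regression of the two points bracketing 50%.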

[3] = MTS cytotoxicity assay in Hs27 cells; type: cell-based, human; details: human, Hs27 cells (foreskin fibroblasts)
Method in brief: as §1

[4] = MTS cytotoxicity assay in Jurkat cells; type: cell-based, human; details: human, Jurkat cells (acute leukemia T lymphocytes)
Method in brief: (§2)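 Jurkat cells kept in RPMI with 10% heat-inactivated FBS plus antibiotics at 37 °C, 5% CO₂. Seeded 25,000 per well. Compound in DMSO at 1–1000 μM for 16 h, then MTS for 4 h. A490 read with A650 reference, background-corrected. Viability normalized to DMSO controls, triplicates. CC₅₀ from regression line through the two viabilities nearest 50%.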

[5] = test system: HaCaT, Hs27 and Jurkat cells; test: MTS cytotoxicity assay, statements summarised over the cell lines; type: cell-based; details: for toxicity (MTS assay), in words: all three cell lines (HaCaT, Hs27, Jurkat), concentrations 1 to 1000 μM
[6] = Differential scanning calorimetry; type: physicochemical; details: DSC; for Transition temperature: 25 to 200 °C, 2.5 °C/min; for Enthalpy: phase transition, from integration of the thermograms
Method in brief: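 Dry surfactant (1.0–1.5 mg) sealed in hermetic aluminum pans against an empty sealed-pan reference. Instrument calibrated with indium for temperature and enthalpy. Scanned 25–200 °C at 2.5 °C/min. Transition enthalpies obtained by integrating the thermograms.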

Jurkat cells = test: Apoptosis/necrosis assay, annexin V-FITC staining and flow cytometry; type: cell-based; details: 20 h incubation, compounds added at their CC50
[7] = Langmuir monolayer compression isotherms at the air-water interface; type: physicochemical; details: for formation of stable monolayers at the air-water interface: 14 °C, 150 mM NaCl / 1.5 mM CaCl2 subphase; for "lift-off" temperature: πtrans versus temperature extrapolated to zero surface pressure
Method in brief: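 Subphase was 150 mM NaCl plus 1.5 mM CaCl₂ in purified water (pH 7.0), held at set temperatures by circulating bath, with impurities vacuumed off. Spread 50 μL of 1.662 mM surfactant in dichloromethane:methanol 9:1, let solvent evaporate, then compressed symmetrically at 10 mm/min (7.5 cm²/min). Wilhelmy platinum plate. Limiting area by extrapolating linear condensed region to zero pressure. Three independent runs.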

[8] = test system: Spontaneously immortalized human keratinocytes (HaCaT); test: MTS cytotoxicity assay in HaCaT cells; type: cell-based; details: HaCaT cells, 18 h treatment then 2 h MTS, 1 to 1000 μM
Method in brief: as §1

human Hs27 fibroblasts [9] = test: MTS cytotoxicity assay in Hs27 cells; type: cell-based; details: Hs27 cells, 18 h treatment then 2 h MTS, 1 to 1000 μM
Method in brief: as §1

[10] = test system: Jurkat human T-cell lymphoblastic leukemia cells; test: MTS cytotoxicity assay in Jurkat cells; type: cell-based; details: Jurkat cells, 16 h treatment then 4 h MTS, 1 to 1000 μM
Method in brief: as §2

[11] = test system: Spontaneously immortalized human keratinocytes (HaCaT); details: HaCaT cells, value of the previous study; cited from earlier work
human Hs27 fibroblasts [12] = details: Hs27 cells, value of the previous study; cited from earlier work
[13] = test system: Jurkat human T-cell lymphoblastic leukemia cells; details: value of the previous study; cited from earlier work
[14] = insoluble monolayers at the air-water interface

Molecule: 6-O-stearoyl galactopyranoside
limiting molecular area [1, 14]: 32 Å^2
collapse pressure [1]: 66 mN/m

Molecule: 6-O-stearoyl glucopyranoside
limiting molecular area [1, 14]: 44 Å^2
collapse pressure [1]: 43 mN/m

Molecule: CCCCCCn1cc(CO[C@@H]2OC[C@@H](O)[C@H](O)[C@H]2O)nn1 [Compound 5a, (1-Hexyl-1H-1,2,3-triazol-4-yl)methyl β-D-xylopyranoside]
CC50 at 18 h [2]: > 1 mM
CC50 at 18 h [3]: > 1 mM
CC50 at 16 h [4]: > 1000 µM
toxicity (MTS assay), in words [5]: not toxic
Transition temperature [6]: 120.1 ± 0.8 °C
Enthalpy [6]: 27 ± 4 kJ/mol

Molecule: CCCCCCCCn1cc(CO[C@@H]2OC[C@@H](O)[C@H](O)[C@H]2O)nn1 [Compound 5b, (1-Octyl-1H-1,2,3-triazol-4-yl)methyl β-D-xylopyranoside]
CC50 at 18 h [2]: 0.89 ± 0.05 mM
CC50 at 18 h [3]: 0.694 ± 0.003 mM
CC50 at 16 h [4]: 580 ± 60 µM
mode of cell death (viable, apoptotic, necrotic cells) (Jurkat cells): comparable with the positive controls for apoptosis
Transition temperature [6]: 126.9 ± 0.8 °C
Enthalpy [6]: 31 ± 5 kJ/mol

Molecule: CCCCCCCCCCn1cc(CO[C@@H]2OC[C@@H](O)[C@H](O)[C@H]2O)nn1 [Compound 5c, (1-Decyl-1H-1,2,3-triazol-4-yl)methyl β-D-xylopyranoside]
CC50 at 18 h [2]: 0.12 ± 0.03 mM
CC50 at 18 h [3]: 0.18 ± 0.05 mM
CC50 at 16 h [4]: 77 ± 9 µM
fold more toxic than 5b ([5]; in both Jurkat and HaCaT cells, from CC50 values): approximately 8 fold
Transition temperature [6]: 133.6 ± 0.1 °C
Enthalpy [6]: 39 ± 2 kJ/mol

Transition temperature [6]: 130.1 ± 0.2 °C
Enthalpy [6]: 34 ± 2 kJ/mol
Molecule: CCCCCCCCCCCCn1cc(CO[C@@H]2OC[C@@H](O)[C@H](O)[C@H]2O)nn1 [Compound 5d, (1-Dodecyl-1H-1,2,3-triazol-4-yl)methyl β-D-xylopyranoside]
CC50 at 18 h [2]: > 1 mM
CC50 at 18 h [3]: > 1 mM
CC50 at 16 h [4]: 26 ± 3 µM

Molecule: CCCCCCCCCCCCCCn1cc(CO[C@@H]2OC[C@@H](O)[C@H](O)[C@H]2O)nn1 [Compound 5e, (1-Tetradecyl-1H-1,2,3-triazol-4-yl)methyl β-D-xylopyranoside]
CC50 at 18 h [2]: > 1 mM
CC50 at 18 h [3]: > 1 mM
CC50 at 16 h [4]: > 1000 µM
toxicity (MTS assay), in words [5]: not toxic
Transition temperature [6]: 134.7 ± 0.4 °C
Enthalpy [6]: 41 ± 1 kJ/mol
formation of stable monolayers at the air-water interface [7]: formed stable monolayers
Atrans: mean molecular area at phase transition ([7]; subphase 14 °C): 68 Å^2/molecule and 68.5 ± 0.9 Å^2/molecule
π max: maximum surface pressure (collapse pressure) ([7]; subphase 14 °C): 64.1 ± 0.5 mN/m
π trans: surface pressure at phase transition ([7]; subphase 14 °C): 5.6 mN/m and 5.6 ± 0.2 mN/m
Atrans: mean molecular area at phase transition ([7]; subphase 17 °C): 53.6 ± 0.9 Å^2/molecule
π max: maximum surface pressure (collapse pressure) ([7]; subphase 17 °C): 62.4 ± 1.4 mN/m
π trans: surface pressure at phase transition ([7]; subphase 17 °C): 11.3 ± 0.2 mN/m
Atrans: mean molecular area at phase transition ([7]; subphase 22 °C): 47.5 ± 0.2 Å^2/molecule
π max: maximum surface pressure (collapse pressure) ([7]; subphase 22 °C): 59.4 ± 0.6 mN/m
π trans: surface pressure at phase transition ([7]; subphase 22 °C): 15.0 ± 0.1 mN/m
Atrans: mean molecular area at phase transition ([7]; subphase 26 °C): 42.1 ± 0.7 Å^2/molecule
π max: maximum surface pressure (collapse pressure) ([7]; subphase 26 °C): 53.0 ± 2.0 mN/m
π trans: surface pressure at phase transition ([7]; subphase 26 °C): 20.9 ± 0.2 mN/m
Atrans: mean molecular area at phase transition ([7]; subphase 30 °C): 38 Å^2/molecule and 38.0 ± 1.2 Å^2/molecule
π max: maximum surface pressure (collapse pressure) ([7]; subphase 30 °C): 47.0 ± 3.0 mN/m
π trans: surface pressure at phase transition ([7]; subphase 30 °C): 26 mN/m and 27.0 ± 0.5 mN/m
"lift-off" temperature [7]: 9.2 °C

Molecule: CCCCCCCCCCCCCCCCn1cc(CO[C@@H]2OC[C@@H](O)[C@H](O)[C@H]2O)nn1 [Compound 5f, (1-Hexadecyl-1H-1,2,3-triazol-4-yl)methyl β-D-xylopyranoside]
CC50 at 18 h [2]: > 1 mM
CC50 at 18 h [3]: > 1 mM
CC50 at 16 h [4]: > 1000 µM
toxicity (MTS assay), in words [5]: not toxic
Transition temperature [6]: 134.9 ± 0.1 °C
Enthalpy [6]: 44 ± 2 kJ/mol
formation of stable monolayers at the air-water interface [7]: formed stable monolayers
Atrans: mean molecular area at phase transition ([7]; subphase 22 °C): 84.0 ± 2.0 Å^2/molecule
π max: maximum surface pressure (collapse pressure) ([7]; subphase 22 °C): 64.0 ± 3.0 mN/m
π trans: surface pressure at phase transition ([7]; subphase 22 °C): 1.6 ± 0.2 mN/m
Atrans: mean molecular area at phase transition ([7]; subphase 26 °C): 70.0 ± 2.0 Å^2/molecule
π max: maximum surface pressure (collapse pressure) ([7]; subphase 26 °C): 58.6 ± 0.8 mN/m
π trans: surface pressure at phase transition ([7]; subphase 26 °C): 6.8 ± 0.1 mN/m
Atrans: mean molecular area at phase transition ([7]; subphase 30 °C): 65.0 ± 2.0 Å^2/molecule
π max: maximum surface pressure (collapse pressure) ([7]; subphase 30 °C): 53.6 ± 1.0 mN/m
π trans: surface pressure at phase transition ([7]; subphase 30 °C): 9.9 ± 0.1 mN/m
Atrans: mean molecular area at phase transition ([7]; subphase 33 °C): 61.0 ± 2.0 Å^2/molecule
π max: maximum surface pressure (collapse pressure) ([7]; subphase 33 °C): 51.6 ± 0.4 mN/m
π trans: surface pressure at phase transition ([7]; subphase 33 °C): 11.6 ± 0.3 mN/m
Atrans: mean molecular area at phase transition ([7]; subphase 37 °C): 51 Å^2/molecule and 51.2 ± 0.9 Å^2/molecule
π max: maximum surface pressure (collapse pressure) ([7]; subphase 37 °C): 48.0 ± 2.0 mN/m
π trans: surface pressure at phase transition ([7]; subphase 37 °C): 18 mN/m and 18.4 ± 0.4 mN/m
"lift-off" temperature [7]: 20.2 °C

Molecule: O[C@@H]1[C@@H](O)[C@H](OCc2cn(CCC(F)(F)C(F)(F)C(F)(F)C(F)(F)C(F)(F)C(F)(F)F)nn2)OC[C@H]1O [Compound 5g, (1-(3,3,4,4,5,5,6,6,7,7,8,8,8-Tridecafluorooctyl)-1H-1,2,3-triazol-4-yl)methyl β-D-xylopyranoside]
CC50 at 18 h [2]: > 1 mM
CC50 at 18 h [3]: > 1 mM
CC50 at 16 h [4]: > 1000 µM
toxicity (MTS assay), in words [5]: not toxic; also recorded: no measurable inhibition of cell viability
Transition temperature [6]: 158 °C and 158.8 ± 0.2 °C
Enthalpy [6]: 45 ± 1 kJ/mol

Molecule: CCCCCCCCCCCCCCCC(=O)O [hexadecanoic acid]
"lift-off" temperature [1]: ~26 °C

Molecule: CCCCCCCCCCCCCC(=O)O [tetradecanoic acid]
"lift-off" temperature [1]: approximately 7 °C

Molecule: CCCCCCCCS[C@@H]1O[C@H](CO)[C@@H](O)[C@H](O)[C@H]1O [β-OTG, β-octyl thioglucopyranoside, reference compound]
CC50 [8]: 490 ± 60 µM
CC50 (human Hs27 fibroblasts [9]): 380 ± 30 µM
CC50 [10]: 310 ± 40 µM

Molecule: CCCCCCCCO[C@@H]1OC[C@@H](O)[C@H](O)[C@H]1O [β-OXP, β-octyl xylopyranoside]
CC50 [11]: 850 ± 30 µM
CC50 (human Hs27 fibroblasts [12]): 760 ± 50 µM
CC50 [13]: 460 ± 13 µM

Molecule: n-nonyl glucosamine
limiting molecular area ([1]; 25 °C): 46 Å^2/molecule

Molecule: n-octyl glucosamine
limiting molecular area ([1]; 25 °C): 48 Å^2/molecule
